Test results reported in ChEMBL document CHEMBL2331132, “Synthesis, evaluation and absolute configuration assignment of novel dihydropyrimidin-2-ones as picomolar sodium iodide symporter inhibitors” (Eur J Med Chem, 2013).

What was measured:
[1] = target: T1, Sodium/iodide cotransporter (Rattus norvegicus, UniProt Q63008); test: inhibition of sodium iodide symporter in rat FRTL5 cells after 1 hr by arsenic/cerium titration assay; assay type: cell-based, FRTL-5
T1 sequence (Q63008 whole entry): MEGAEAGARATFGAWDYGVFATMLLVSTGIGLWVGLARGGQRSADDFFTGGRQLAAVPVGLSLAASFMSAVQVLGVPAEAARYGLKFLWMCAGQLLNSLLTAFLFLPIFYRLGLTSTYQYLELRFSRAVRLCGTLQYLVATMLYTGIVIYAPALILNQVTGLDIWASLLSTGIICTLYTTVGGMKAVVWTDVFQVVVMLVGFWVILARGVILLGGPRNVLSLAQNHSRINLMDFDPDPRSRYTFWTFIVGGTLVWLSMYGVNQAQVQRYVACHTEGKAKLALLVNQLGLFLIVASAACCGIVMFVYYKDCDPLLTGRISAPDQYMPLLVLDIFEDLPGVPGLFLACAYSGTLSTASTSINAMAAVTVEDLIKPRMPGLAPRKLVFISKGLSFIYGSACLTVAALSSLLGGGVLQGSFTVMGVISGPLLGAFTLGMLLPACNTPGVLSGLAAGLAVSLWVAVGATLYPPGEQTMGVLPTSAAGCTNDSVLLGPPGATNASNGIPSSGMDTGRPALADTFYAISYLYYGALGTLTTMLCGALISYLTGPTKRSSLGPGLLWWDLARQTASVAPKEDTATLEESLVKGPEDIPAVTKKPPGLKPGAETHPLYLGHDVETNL
In short: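 Iodide entrapment measured in FRTL5 cells after 1 h incubation at 20 ± 1 °C. Supernatant removed, then cellular iodide read at once by a modified non-radioactive As/Ce Sandell–Kolthoff reaction against iodide standards. DMSO stocks 20 mM; NaClO₄ and a reference inhibitor on every plate as controls. Racemates tested. IC₅₀ from a four-parameter Hill fit, averaged over ≥2 independent experiments.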

[2] = test system: FRTL-5; test: Cytotoxicity against rat FRTL5 cells at 1 uM after 24 hrs by MTT assay; assay type: cell-based; conditions: frtl-5, 24 h
In short: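 Rat FRTL5 thyroid cells at about 50% confluence, given a single compound concentration for 24 h. MTT added (1.2 mg/mL), then 3 h at 37 °C and absorbance read at 570 nm to score viability. Ouabain run as assay control at eight concentrations.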

SMILES	IC50 [1] [nM]	Activity [2]
CC1=C(C(=O)OCc2ccc3c(c2)OCO3)C(c2ccco2)NC(=O)N1 (configuration not stated)	–	Non-toxic
CC1=C(C(=O)OCc2ccc3c(c2)OCO3)C(c2ccco2)NC(=O)N1C (configuration not stated)	–	Non-toxic
CC1=C(C(=O)OCc2ccc3c(c2)OCO3)C(c2ccco2)N(C)C(=O)N1C (configuration not stated)	–	Non-toxic
CC1=C(C(=O)OCc2ccc3c(c2)OCO3)[C@@H](c2ccco2)N(C)C(=O)N1C	0.7	–
COc1ccc(COC(=O)C2=C(C)NC(=O)NC2c2ccco2)cc1 (configuration not stated)	–	Non-toxic
COc1ccc(COC(=O)C2=C(C)N(C)C(=O)NC2c2ccco2)cc1 (configuration not stated)	–	Non-toxic
COc1ccc(COC(=O)C2=C(C)N(C)C(=O)N(C)C2c2ccco2)cc1 (configuration not stated)	–	Non-toxic
COc1cccc(COC(=O)C2=C(C)NC(=O)NC2c2ccco2)c1 (configuration not stated)	–	Non-toxic
COc1cccc(COC(=O)C2=C(C)N(C)C(=O)NC2c2ccco2)c1 (configuration not stated)	–	Non-toxic
COc1cccc(COC(=O)C2=C(C)N(C)C(=O)N(C)C2c2ccco2)c1 (configuration not stated)	–	Non-toxic

Second part, led by results:

IC50 [1] [nM]	SMILES	Activity [2]
89	COc1ccc(COC(=O)C2=C(C)NC(=O)NC2c2ccccc2)cc1 (configuration not stated)	–
65	COc1ccc(COC(=O)C2=C(C)N(C)C(=O)N(C)C2c2ccco2)cc1OC (configuration not stated)	Non-toxic
70	COc1ccc(COC(=O)C2=C(C)NC(=O)N[C@@H]2c2ccccc2)cc1	–
1500	COc1ccc(COC(=O)C2=C(C)NC(=O)N[C@H]2c2ccccc2)cc1	–
630	COc1ccc(COC(=O)C2=C(C)NC(=O)N[C@@H]2c2ccco2)cc1	–
14000	COc1ccc(COC(=O)C2=C(C)NC(=O)N[C@H]2c2ccco2)cc1	–
630	CC1=C(C(=O)OCc2ccc3c(c2)OCO3)[C@H](c2ccco2)N(C)C(=O)N1C	–
400	COc1ccc(COC(=O)C2=C(C)NC(=O)NC2c2ccco2)cc1OC (configuration not stated)	Non-toxic
1000	COc1ccc(COC(=O)C2=C(C)N(C)C(=O)NC2c2ccco2)cc1OC (configuration not stated)	Non-toxic
